Assay results reported in ChEMBL document CHEMBL5096231, “Covalently Conjugated NOD2/TLR7 Agonists Are Potent and Versatile Immune Potentiators” (J Med Chem, 2022).
The source made the active and inactive calls. The rule behind the calls is not given here.

Key:
[1] = tested on: RAW-Blue; assay: Activation of NF-kappaB transcriptional activity in mouse RAW-Blue cells expressing NOD2 and TLR7 at 1 uM incubated for 18 hrs by quanti-blue/SEAP-based spectrophotometry analysis; type: cell-based; settings: filed as activator
Procedure, shortened: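 RAW-Blue cells pretreated 1 h with NOD2 antagonist SG84 (5 μM), TLR7 antagonist M5049 (1 μM), both, or neither, then given compound or 0.1% DMSO vehicle; 18 h at 37 °C, 5% CO2 in growth medium without Normocin/Zeocin. Supernatant mixed with QUANTI-Blue for 2 h at 37 °C, SEAP read at 630 nm. Activity relative to vehicle; three independent experiments, mean ± SEM.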

[2] = tested on: CD8-positive T cell; assay: (§1) Induction of mouse ovalbumin specific CD8-positive T cell activation assessed as increase in IL-6 expression at 1 uM preincubated for 18 hrs with mouse BDMC cells in presence of ovalbumin followed by washout and further coincubated with CD4+ T cells and measured after 72 hrs; type: functional, cell-based
Procedure, shortened: (§2)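 Supernatants taken after the 72 h coculture of washed BMDCs (18 h pretreatment with 1 μM compound, LPS 1 μg/mL or vehicle, plus OVA 50 μg/mL) with OT-II CD4+ or OT-I CD8+ T cells. Cytokines measured by mouse Th1/Th2/Th17 cytometric bead array. Duplicates of two independent experiments, mean ± SEM.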

[3] = tested on: CD4+ve Th; assay: (§3) Induction of mouse ovalbumin specific CD4+ T cell activation assessed as increase in IL-6 expression at 1 uM preincubated for 18 hrs with mouse BDMC cells in presence of ovalbumin followed by washout and further coincubated with CD4+ T cells and measured after 72 hrs; type: functional, cell-based; procedure, shortened: as §2
[4] = as §3, with “increase in CD25 expression at” for “increase in IL-6 expression at”, “72 hrs by flow cytometry analysis (reference value: 10.9%)” for “72 hrs”; type: functional, CD4+ve Th
Procedure, shortened: (§4)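 C57BL/6 BMDCs (GM-CSF 7 days, >90% CD11c+) pulsed 18 h with 1 μM compound, LPS 1 μg/mL or 0.1% DMSO plus OVA 50 μg/mL, washed. 1 × 10^4 BMDCs cocultured 72 h with 5 × 10^4 CFSE-labelled OT-II CD4+ or OT-I CD8+ T cells. Flow: live Thy1.2+ CD4+ or CD8+ cells scored as CD25+ CFSElow. Duplicates of two experiments.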

[5] = Cytotoxicity against HEK-Blue hNOD2 cells assessed as reduction in metabolic activity at 10 uM incubated for 18 hrs by MTS assay; type: toxicity, cell-based; settings: human, hek-blue hnod2, 18 h
Procedure, shortened: (§5)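 Cells (HEK-Blue NOD2, RAW-Blue or freshly isolated human PBMCs) seeded in duplicate and exposed to 10 μM compound or 0.1% DMSO vehicle for 18 h at 37 °C, 5% CO2. Metabolic activity then measured by CellTiter 96 AQueous One (MTS) assay.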

[6] = tested on: CD8-positive T cell; assay: Induction of mouse ovalbumin specific CD8-positive T cell activation assessed as increase in IL-17A expression at 1 uM preincubated for 18 hrs with mouse BDMC cells in presence of ovalbumin followed by washout and further coincubated with CD4+ T cells and measured after 72 hrs; type: functional, cell-based; procedure, shortened: as §2
[7] = Induction of activation of human CD56+ CD3- NK cells co-cultured with human PBMC cells assessed as increase in CD107a expression at 1 uM incubated for 24 hrs by flow cytometry analysis (reference value: 1.5%); type: functional, Natural killer cell
[8] = tested on: CD4+ve Th; assay: Induction of mouse ovalbumin specific CD4+ T cell activation assessed as increase in TNF expression at 1 uM preincubated for 18 hrs with mouse BDMC cells in presence of ovalbumin followed by washout and further coincubated with CD4+ T cells and measured after 72 hrs; type: functional, cell-based; procedure, shortened: as §2
[9] = tested on: MEC1; assay: Cytotoxicity against human MEC1 cells cocultured with human PBMC cells assessed as inhibition of cell proliferation at 1 uM incubated with PBMC cells for 18 hrs followed by co-incubation with MEC-1 cells for 4 hrs by SYTOX blue staining based flow cytometric analysis; type: functional
Procedure, shortened: (§6)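 Human PBMCs (Ficoll-isolated, healthy donors) pretreated 18 h in duplicate with compound (1 nM–1 μM) or 0.1% DMSO. CFSE-labelled K562 or MEC1 target cells then added, effector:target 40:1, 4 h at 37 °C. Sytox blue staining, flow cytometry; CFSE+Sytox+ cells counted as dead. Expressed relative to vehicle; three independent experiments, mean ± SEM.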

[10] = tested on: CD4+ve Th; assay: Induction of mouse ovalbumin specific CD4+ T cell activation assessed as increase in IL-17A expression at 1 uM preincubated for 18 hrs with mouse BDMC cells in presence of ovalbumin followed by washout and further coincubated with CD4+ T cells and measured after 72 hrs; type: functional, cell-based; procedure, shortened: as §2
[11] = tested on: CD4+ve Th; assay: Induction of mouse ovalbumin specific CD4+ T cell activation assessed as increase in IFN-gamma expression at 1 uM preincubated for 18 hrs with mouse BDMC cells in presence of ovalbumin followed by washout and further coincubated with CD4+ T cells and measured after 72 hrs; type: functional, cell-based; procedure, shortened: as §2
[12] = tested on: CD8-positive T cell; assay: Induction of mouse ovalbumin specific CD8-positive T cell activation assessed as increase in IFN-gamma expression at 1 uM preincubated for 18 hrs with mouse BDMC cells in presence of ovalbumin followed by washout and further coincubated […] and measured after 72 hrs; type: functional, cell-based; procedure, shortened: as §2
[13] = Induction of activation of human CD56+ CD3- NK cells co-cultured with human PBMC cells assessed as increase in CD69 expression at 1 uM incubated for 24 hrs by flow cytometry analysis (reference value: 2.7%); type: functional, Natural killer cell
[14] = Cytotoxicity against mouse RAW-Blue cells assessed as reduction in metabolic activity at 10 uM incubated for 18 hrs by MTS assay; type: toxicity, cell-based; procedure, shortened: as §5
[15] = Cytotoxicity against human PBMC cells assessed as reduction in metabolic activity at 10 uM incubated for 18 hrs by MTS assay; type: toxicity, cell-based; procedure, shortened: as §5
[16] = Induction of activation of human CD56+ CD3- NK cells co-cultured with human PBMC cells assessed as increase in IFN-gamma expression at 1 uM incubated for 24 hrs by flow cytometry analysis (reference value: 0.04%); type: functional, Natural killer cell
[17] = tested on: K562; assay: Cytotoxicity against human K562 cells cocultured with human PBMC cells assessed as inhibition of cell proliferation at 1 uM incubated with PBMC cells for 18 hrs followed by co-incubation with K562 cells for 4 hrs by SYTOX blue staining based flow cytometric analysis; type: functional; procedure, shortened: as §6
[18] = tested on: CD8-positive T cell; assay: Induction of mouse ovalbumin specific CD8-positive T cell activation assessed as increase in TNF expression at 1 uM preincubated for 18 hrs with mouse BDMC cells in presence of ovalbumin followed by washout and further coincubated with CD4+ T cells and measured after 72 hrs; type: functional, cell-based; procedure, shortened: as §2
[19] = as §1, with “increase in CD25 expression at” for “increase in IL-6 expression at”, “72 hrs by flow cytometry analysis (reference value: 12.6%)” for “72 hrs”; type: functional; procedure, shortened: as §4
[20] = tested on: PBMC; assay: Immunostimulatory activity in human PBMC cells assessed as increase in IL-8 production at 1 uM incubated for 18 hrs by flow cytometry analysis; type: functional, cell-based
Procedure, shortened: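 PBMCs at 1 × 10^6 cells/mL treated with compound (1 μM), LPS (1 μg/mL) or 0.1% DMSO vehicle; cell-free supernatants collected after 18 h at 37 °C, 5% CO2. Cytokines quantified by human inflammatory cytokine bead array on flow cytometry with recombinant standard curves. Four independent experiments, mean ± SEM.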

With `CCCCOc1nc(N)c2nc(O)n(Cc3ccc(C(=O)NCCCCCC(=O)Oc4ccc(/C=C/C(=O)NCC(=O)N[C@H](C(=O)N[C@H](CCC(=O)OCC)C(=O)OCC)C(C)C)cc4OC)cc3)c2n1` as the compound, how does the Activity [1] read?
Its Activity is “Active”.

And the Activity [2]?
The Activity was “Active”.

And the Activity [3]?
Its Activity is “Active”.

And the Activity [4]?
The Activity was 29.5%.

And the Activity [5]?
The Activity was “Non-Toxic”.

What about the Activity [6] of the same compound?
Its Activity is “Active”.

What about the Activity [7] of the same compound?
Its Activity is 8.6%.

What about the Activity [8] of the same compound?
The Activity was “Active”.

And the Activity [9]?
The Activity was “Active”.

What about the Activity [10] of the same compound?
The Activity was “Active”.

What about the Activity [11] of the same compound?
Its Activity is “Active”.

And the Activity [12]?
The Activity was “Active”.

What about the Activity [13] of the same compound?
The Activity was 93%.

What about the Activity [14] of the same compound?
Its Activity is “Non-Toxic”.

What about the Activity [15] of the same compound?
The Activity was “Non-Toxic”.

And the Activity [16]?
The Activity was 21%.

What about the Activity [17] of the same compound?
The Activity was “Active”.

What about the Activity [18] of the same compound?
The Activity was “Active”.

And the Activity [19]?
The Activity was 44.7%.

For `CCOC(=O)CC[C@@H](NC(=O)[C@@H](NC(=O)CNC(=O)/C=C/c1ccc(O)c(OC)c1)C(C)C)C(=O)OCC`, which Activity [20] is on record?
Its Activity is “Active”.

And the Activity [4]?
The Activity was 12.6%.

What about the Activity [5] of the same compound?
The Activity was “Non-Toxic”.

What about the Activity [7] of the same compound?
Its Activity is 1.1%.

And the Activity [13]?
Its Activity is 14%.

And the Activity [14]?
Its Activity is “Non-Toxic”.

What about the Activity [15] of the same compound?
Its Activity is “Non-Toxic”.

What about the Activity [16] of the same compound?
The Activity was 1.4%.

What about the Activity [19] of the same compound?
Its Activity is 13.1%.
